# Assay outcomes: PubChem BioAssay, several laboratories
# In the library only some 3.5% were active in any assay of this set; here they are far more common.
# NF-kB expr up = raises NF-kB expression in human neuronal cells. NF-kB reporter expression; active compounds read high. fold change at 12.5 µM. actives 1.6% (n = 190,000); in the data active means fold change above about 3.3
# FLuc stim CS = firefly luciferase counter-screen for stimulation assays | activation factor at 10 µM | ATPlite luciferase biochemical, luminescence, 10 min; 0 = ATP-free wells, 1 = DMSO control | AID 1027 | 200,000 tested, under 10 active;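 active means luciferase activation factor, scaled between plate controls, of at least 2 with compound at 10 µM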
# Target sequence (P08659 whole entry, looked up): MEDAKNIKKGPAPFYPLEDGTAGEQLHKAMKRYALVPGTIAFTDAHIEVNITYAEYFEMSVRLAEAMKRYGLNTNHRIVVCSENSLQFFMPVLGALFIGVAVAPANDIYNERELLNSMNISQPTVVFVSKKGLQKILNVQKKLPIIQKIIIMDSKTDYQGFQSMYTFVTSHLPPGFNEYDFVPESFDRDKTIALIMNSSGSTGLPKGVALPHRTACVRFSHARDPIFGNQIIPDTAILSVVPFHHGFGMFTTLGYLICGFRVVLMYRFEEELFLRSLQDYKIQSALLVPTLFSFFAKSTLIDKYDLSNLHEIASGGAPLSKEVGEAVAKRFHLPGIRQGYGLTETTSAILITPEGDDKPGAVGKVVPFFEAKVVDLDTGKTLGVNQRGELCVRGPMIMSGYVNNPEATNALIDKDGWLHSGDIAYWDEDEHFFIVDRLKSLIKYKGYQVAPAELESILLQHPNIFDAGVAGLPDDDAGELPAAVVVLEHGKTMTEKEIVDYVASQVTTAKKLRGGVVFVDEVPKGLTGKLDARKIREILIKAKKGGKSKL
#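 Assay system – cell-free luciferase reagent · Medium – PBS-based ATP solution · Dosing – test compounds dosed from 2 mM stocks in 100% DMSO · Timing – 10 min, room temperature · Technique – light output (luminescence) · Measure – luminescence gain marking luciferase activators · Controls – No-ATP low control, compound-free enzyme-plus-ATP high control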
# FLuc inhib CS = counter-screen for luciferase assay inhibitors: firefly luciferase inhibition; P08659; ATPLite firefly luciferase biochemical luminescence, 10 min; inhibition, % at 10 µM; actives 1.5% (n = 200,000);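 active means inhibition above about 50% when tested at 10 µM, limit read from the data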
# Pf gametocyte = P. falciparum stage V gametocyte viability inhibition. AID 743093. P. falciparum stage V gametocytes, ATP luminescence, 24 h. actives 0.065% (n = 150,000). inhibition, % at 10.9 µM;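 active means inhibition above the mean plus 3 SD of compounds within the control limits, set per campaign, cut at about 38% in these data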;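 further: 0% = DMSO wells and 100% = medium only without gametocytes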
# STAT1 act = activators of IFN-gamma induced STAT1 signaling; NIH 3T3 STAT1-luciferase reporter, luminescence; 100% = IFN-gamma alone, no compound; activation (% of control), % at 5.5 µM; actives 2.6% (n = 200,000); AID 932;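 active means activation above the screen-wide mean activation plus 3 SD, cut at about 130% in these data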;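 further: raw ratio to IFN-gamma control signal so 100% means no change and 0% no light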
# APP 5'UTR act = activates APP 5'UTR luciferase reporter; SH-SY5Y APP 5'UTR luciferase reporter, luminescence; zero percent = DMSO vehicle wells; actives 1% (n = 190,000); activation, % at 2 µM;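 active means activation above a set limit, based on mean plus 3 SD of controls, cut at about 140% in these data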
# The depositor's hits bear a star; x = not tested or not shown.
SMILES,NF-kB expr up,FLuc stim CS,FLuc inhib CS,Pf gametocyte,STAT1 act,APP 5'UTR act
COCCn1c(C)nnc1SCC(=O)Nc1ccccc1[N+](=O)[O-],1.2,1.1,-6,-9,95,24
O=C(N/N=C/c1cccs1)c1c[nH]c2ccccc12,2.3,0.6,37,-17,129*,44
CN(C)c1ccc(NC(=O)C(=O)NCCOc2ccccc2)cc1,1.3,1.1,-6,x,111,-16
CCOC(=O)c1ccc(-c2ccc(CO)o2)cc1,2.8,0.6,38,x,129*,70
COC(=O)C1CCN(C(=O)CCCOc2ccccc2)CC1,2.8,0.9,11,x,132*,146*
O=C(NC(=S)Nc1ccccc1[N+](=O)[O-])c1ccco1,1.7,0.8,21,x,97,-18
O=C(Cc1cn2ccsc2n1)NCc1ccccc1,1.3,1,-2,12,93,10
CCOC(=O)[C@H]1[C@H]2COc3ccc(Cl)cc3[C@@H]2N2C(=O)c3ccc(Cl)cc3NC(=O)[C@@]12C,x,x,x,17,x,x
C/C(=N\Nc1nc(-c2ccccc2)cs1)c1cccs1,0.64,0.7,31,-4,145*,116
CCN(CC)C(=S)SCC(=O)c1ccc(F)cc1,2.1,1,2,x,133*,77
CCCCN(C(=O)c1c(C)[nH]c(C(=O)OCC)c1C)c1ccccc1,0.96,1,-2,x,94,15
Cc1ccc(C)c(/C=C(\C(=O)O)c2ccc(S(=O)(=O)N3CCCCC3)s2)c1,1.1,1,-2,x,94,-8
CCC(C(=O)NC1CCCCC1)n1c(SCc2cccc(F)c2)nc2ccncc21 (configuration not stated),0.86,1,-2,x,104,22
CCCCCCSc1nsc(NC(C)=O)n1,2.6,1.1,-9,x,130*,26
Fc1ccccc1N1CCN(c2ncnc3[nH]ncc23)CC1,3.5*,1,-4,-11,109,-3
O=C(Nc1cccnc1)c1cc(-c2ccc(Br)cc2)on1,2.3,0.7,27,x,111,2
Cc1noc(C)c1NC(=O)N(C)C[C@H]1Oc2ccc(NC(=O)NC(C)C)cc2C(=O)N([C@H](C)CO)C[C@@H]1C,x,x,x,-5,x,x
O=C1/C(=C/c2cccs2)Cc2ccccc21,2.9,0.4,58*,-6,111,56
CSc1nsc(N/N=C/c2ccc3c(c2)OCO3)c1C#N,3.9*,0.6,35,5,150*,168*
COc1cc(/C=C/c2cc(C(=O)O)c3ccccc3n2)cc(OC)c1O,0.94,0.6,38,x,101,-12
CCOc1ccc(/C=C/C(=O)Nc2cccc(C(C)=O)c2)cc1,1.5,0.4,64*,-19,136*,25
Cc1nc(Cl)nc(N(C)c2ccccc2)c1[N+](=O)[O-],x,x,x,-4,x,x
CC(COc1ccccc1)N1CCC(CO)(Cc2ccccc2)CC1 (configuration not stated),4.4*,1.1,-8,16,94,27
COc1ccc(N=Cc2c(O)c3ccccc3oc2=O)cc1,0.93,0.1,88*,x,140*,14
Cc1cc(C)c(S(=O)(=O)Cc2ccccc2)c(=O)[nH]1,1.1,1,4,7,98,6
SMILES,NF-kB expr up,FLuc stim CS,FLuc inhib CS,Pf gametocyte,STAT1 act,APP 5'UTR act
C=CC[N+]1(CC(=O)NCc2ccc(NC(C)=O)cc2)CCOCC1,x,x,x,28,x,x
COc1ccc(C(=O)Nc2cnc3ccccn3c2=O)cc1,2.4,0.9,13,-3,140*,72
Fc1ccccc1-c1ccc(/C=N/Nc2nc3ccccc3[nH]2)o1,2.9,0.1,93*,17,108,74
Cc1ccc(C(=O)NC(=S)Nc2cc(-c3nc4ccccc4s3)ccc2C)cc1,4*,1,4,x,115,120
O=C(/C=C/Nc1ccc(F)cc1F)c1ccc(Br)cc1,x,x,x,13,x,x
CCC(=O)Nc1ccc(-c2nc3ccccc3c(=O)o2)cc1,x,0.3,74*,x,63,-15
CNC(=O)CCc1nc(-c2ccc(C(C)(C)C)cc2)no1,2.6,0.4,58*,x,106,41
CSc1ccc(/C=N/n2c(C)cc(C)cc2=O)cc1,2.4,0.8,24,9,130*,19
COc1ccc2nc(NC(C)=O)sc2c1,2.6,0.9,9,x,139*,82
Cc1ccc(CNc2ccc(N3CCN(C)CC3=O)cc2)cc1,x,x,x,-12,x,x
CCOc1ccc(C(=O)CSc2nnc3ccccn23)cc1,4.1*,0.9,9,x,141*,131
COc1ccc(-c2nnc(SCC(=O)/C(C#N)=C(\C)N)o2)cc1,5.1*,0.9,10,9,136*,194*
O=C(/C=C/c1ccc(Cl)cc1Cl)c1ccc[nH]1,2.1,0.5,52*,-22,107,52
Clc1ccc(-c2ccc(SCc3ccccn3)nn2)cc1,3.2,1,2,2,145*,44
C=CCNc1nc(-c2sc(NC(C)=O)nc2C)cs1,1.4,1,-2,12,123,10
Clc1ccc(CSc2nc3ccncc3[nH]2)cc1,7.5*,0,97*,x,53,147*
c1ccc(Nc2nc3ccccc3o2)cc1,5.3*,0.4,58*,-1,137*,133
O=c1ncn(-c2cccc(Cl)c2)c2ccccc12,x,x,x,-3,x,x
C/C(CS(=O)(=O)c1ccccc1)=N\O,0.99,1.1,-7,x,100,8
C=CCS/C(N)=N\N=C\c1c(O)ccc2ccccc12,x,x,x,-57,x,x
Cc1cc(N2CCCC2)ccc1/C=C1/C(=O)N(C)C(=S)N1C,2.2,1,0,-7,106,-25
COc1cc(C(c2c(C)[nH][nH]c2=O)c2c(C)[nH][nH]c2=O)ccc1OC(=O)c1cccc([N+](=O)[O-])c1,1.3,1.1,-9,x,106,1
COc1ccc(NC2=C(NCCO)C(=O)c3ccccc3C2=O)cc1,4.3*,0.9,6,12,101,32
O=C(CSc1cccc2cccnc12)N1CCCC1,5*,1,-3,-3,97,-28
COC(=O)c1cc(NC(=O)c2ccc(F)cc2)cc(C(=O)OC)c1,1.1,1,-1,-12,95,4
c1ccc(NCC2OCc3ccccc3CO2)cc1,2.3,0.9,6,-5,136*,58
C=CCNC(=O)NC(=O)COC(=O)c1nc2nccc(C)n2n1,1.2,1.1,-7,6,105,15
COc1ccc2nc(SCC(=O)N3CCCCCC3)c(C#N)cc2c1,0.65,1.1,-5,x,85,15
CCNC(=S)N/N=C(\C)c1ccc(N2CCOCC2)cc1,1.3,1,-3,4,107,-5
